Calls of active or inactive are those of the source. No cut-off for these calls is given here.
Tests used:
Format in all cases: functional, cell-based
[1] = molecular target: T1, Parathyroid hormone/parathyroid hormone-related peptide receptor (Homo sapiens, UniProt Q03431); experiment: Agonist activity at human PTH1 receptor expressed in human GP2.3 cells assessed as induction of cAMP after 12 to 20 mins by luciferase reporter gene assay
T1 sequence (Q03431 whole entry): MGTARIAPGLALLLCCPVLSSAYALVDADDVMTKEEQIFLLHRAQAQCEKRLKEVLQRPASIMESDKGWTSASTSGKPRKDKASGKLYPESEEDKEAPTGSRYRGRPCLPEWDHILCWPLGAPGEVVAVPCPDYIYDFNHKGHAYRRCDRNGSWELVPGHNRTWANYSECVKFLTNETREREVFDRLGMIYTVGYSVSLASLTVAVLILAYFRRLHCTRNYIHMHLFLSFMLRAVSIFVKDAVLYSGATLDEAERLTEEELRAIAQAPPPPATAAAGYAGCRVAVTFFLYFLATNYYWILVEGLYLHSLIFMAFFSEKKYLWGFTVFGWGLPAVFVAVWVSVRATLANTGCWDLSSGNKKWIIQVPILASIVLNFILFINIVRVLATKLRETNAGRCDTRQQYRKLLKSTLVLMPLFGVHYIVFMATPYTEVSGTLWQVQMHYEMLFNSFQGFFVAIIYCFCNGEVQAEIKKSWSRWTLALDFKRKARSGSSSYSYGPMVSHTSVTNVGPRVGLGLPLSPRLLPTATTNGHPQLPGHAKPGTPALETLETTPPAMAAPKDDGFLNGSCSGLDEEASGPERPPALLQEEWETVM

[2] = molecular target: T2, Parathyroid hormone/parathyroid hormone-related peptide receptor (Homo sapiens) (UniProt Q03431); experiment: Agonist activity at human PTH1 receptor expressed in human GP2.3 cells assessed as induction of cAMP after 12 to 20 mins by luciferase reporter gene assay relative to PTH(1 to 34 residues)-NH2
T2 sequence (whole entry): T1 sequence (Q03431 whole entry)

[3] = molecular target: T2, Parathyroid hormone/parathyroid hormone-related peptide receptor (Homo sapiens); experiment: Agonist activity at extracellular domain truncate human PTH1 receptor expressed in GD5 cells assessed as induction of cAMP after 12 to 20 mins by luciferase reporter gene assay
Outline: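 HEK293-derived lines stably expressing Glosensor cAMP reporter plus full-length human PTHR1 (GP2.3) or ECD-truncated PTHR1 (GD5). Confluent monolayers preincubated at room temperature in CO2-independent medium with 0.5 mM D-luciferin until baseline stable (30 min), then varied agonist concentrations added. Maximal luminescence (12−20 min) used for sigmoidal variable-slope fits.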

Row | EC50 ([1]; read-out: EC50) | fold change (FC) [2] | Activity [3] | EC50 [1] | Compound
1 | 9740 pM | 107 | Active | – | CC[C@H](C)[C@H](NC(=O)[C@H](CCC(=O)O)NC(=O)[C@H](CO)NC(=O)[C@@H](NC(=O)[C@@H](N)CO)C(C)C)C(=O)N[C@@H](CCC(N)=O)C(=O)N[C@@H](CC(C)C)C(=O)N[C@H]1CCC[C@@H]1C(=O)N[C@@H](Cc1cnc[nH]1)C(=O)N[C@@H](CC(N)=O)C(=O)N[C@@H](CC(C)C)C(=O)NCC(=O)N[C@@H](CCCCN)C(=O)N[C@@H](Cc1cnc[nH]1)C(=O)N[C@@H](CC(C)C)C(=O)N[C@@H](CC(N)=O)C(=O)N[C@@H](CO)C(=O)N[C@@H](CCSC)C(=O)N[C@@H](CCC(=O)O)C(=O)N[C@@H](CCCNC(=N)N)C(=O)N[C@H](C(=O)N[C@@H](CCC(=O)O)C(=O)N[C@@H](Cc1c[nH]c2ccccc12)C(=O)N[C@@H](CC(C)C)C(=O)N[C@@H](CCCNC(=N)N)C(=O)N[C@@H](CCCCN)C(=O)N[C@@H](CCCCN)C(=O)N[C@@H](CC(C)C)C(=O)N[C@@H](CCC(N)=O)C(=O)N[C@@H](CC(=O)O)C(=O)N[C@H](C(=O)N[C@@H](Cc1cnc[nH]1)C(=O)N[C@@H](CC(N)=O)C(=O)N[C@@H](Cc1ccccc1)C(N)=O)C(C)C)C(C)C
2 | – | – | Active | Not Active | CC[C@H](C)[C@H](NC(=O)[C@H](CCC(=O)O)NC(=O)[C@H](CO)NC(=O)[C@@H](NC(=O)[C@@H](N)CO)C(C)C)C(=O)N[C@@H](CCC(N)=O)C(=O)N[C@@H](CC(C)C)C(=O)N[C@@H](CCSC)C(=O)N[C@H]1CNC[C@@H]1C(=O)N[C@@H](CC(N)=O)C(=O)N[C@@H](CC(C)C)C(=O)NCC(=O)N[C@@H](CCCCN)C(=O)N[C@@H](Cc1cnc[nH]1)C(=O)N[C@@H](CC(C)C)C(=O)N[C@@H](CC(N)=O)C(=O)N[C@@H](CO)C(=O)N[C@@H](CCSC)C(=O)N[C@@H](CCC(=O)O)C(=O)N[C@@H](CCCNC(=N)N)C(=O)N[C@H](C(=O)N[C@@H](CCC(=O)O)C(=O)N[C@@H](Cc1c[nH]c2ccccc12)C(=O)N[C@@H](CC(C)C)C(=O)N[C@@H](CCCNC(=N)N)C(=O)N[C@@H](CCCCN)C(=O)N[C@@H](CCCCN)C(=O)N[C@@H](CC(C)C)C(=O)N[C@@H](CCC(N)=O)C(=O)N[C@@H](CC(=O)O)C(=O)N[C@H](C(=O)N[C@@H](Cc1cnc[nH]1)C(=O)N[C@@H](CC(N)=O)C(=O)N[C@@H](Cc1ccccc1)C(N)=O)C(C)C)C(C)C
3 | 170 pM | 1.9 | Active | – | CSCC[C@H](NC(=O)[C@H](CO)NC(=O)[C@H](CC(N)=O)NC(=O)[C@H](CC(C)C)NC(=O)[C@H](Cc1cnc[nH]1)NC(=O)[C@H](CCCCN)NC(=O)CNC(=O)[C@H](CC(C)C)NC(=O)[C@H](CC(N)=O)NC(=O)[C@H](Cc1cnc[nH]1)NC(=O)[C@H](CCSC)NC(=O)[C@H](CC(C)C)NC(=O)[C@H](CCC(N)=O)NC(=O)[C@H]1CCC[C@@H]1NC(=O)[C@H](CCC(=O)O)NC(=O)[C@H](CO)NC(=O)[C@@H](NC(=O)[C@@H](N)CO)C(C)C)C(=O)N[C@@H](CCC(=O)O)C(=O)N[C@@H](CCCNC(=N)N)C(=O)N[C@H](C(=O)N[C@@H](CCC(=O)O)C(=O)N[C@@H](Cc1c[nH]c2ccccc12)C(=O)N[C@@H](CC(C)C)C(=O)N[C@@H](CCCNC(=N)N)C(=O)N[C@@H](CCCCN)C(=O)N[C@@H](CCCCN)C(=O)N[C@@H](CC(C)C)C(=O)N[C@@H](CCC(N)=O)C(=O)N[C@@H](CC(=O)O)C(=O)N[C@H](C(=O)N[C@@H](Cc1cnc[nH]1)C(=O)N[C@@H](CC(N)=O)C(=O)N[C@@H](Cc1ccccc1)C(N)=O)C(C)C)C(C)C
4 | 11500 pM | 126 | Active | – | CC[C@H](C)[C@H](NC(=O)[C@H](CCC(=O)O)NC(=O)[C@H]1CCC[C@@H]1NC(=O)[C@@H](NC(=O)[C@@H](N)CO)C(C)C)C(=O)N[C@@H](CCC(N)=O)C(=O)N[C@@H](CC(C)C)C(=O)N[C@@H](CCSC)C(=O)N[C@@H](Cc1cnc[nH]1)C(=O)N[C@@H](CC(N)=O)C(=O)N[C@@H](CC(C)C)C(=O)NCC(=O)N[C@@H](CCCCN)C(=O)N[C@@H](Cc1cnc[nH]1)C(=O)N[C@@H](CC(C)C)C(=O)N[C@@H](CC(N)=O)C(=O)N[C@@H](CO)C(=O)N[C@@H](CCSC)C(=O)N[C@@H](CCC(=O)O)C(=O)N[C@@H](CCCNC(=N)N)C(=O)N[C@H](C(=O)N[C@@H](CCC(=O)O)C(=O)N[C@@H](Cc1c[nH]c2ccccc12)C(=O)N[C@@H](CC(C)C)C(=O)N[C@@H](CCCNC(=N)N)C(=O)N[C@@H](CCCCN)C(=O)N[C@@H](CCCCN)C(=O)N[C@@H](CC(C)C)C(=O)N[C@@H](CCC(N)=O)C(=O)N[C@@H](CC(=O)O)C(=O)N[C@H](C(=O)N[C@@H](Cc1cnc[nH]1)C(=O)N[C@@H](CC(N)=O)C(=O)N[C@@H](Cc1ccccc1)C(N)=O)C(C)C)C(C)C
5 | 270 pM | 3 | Active | – | CC[C@H](C)[C@H](NC(=O)[C@H](CCC(=O)O)NC(=O)[C@H](CO)NC(=O)[C@H]1CCC[C@@H]1NC(=O)[C@@H](N)CO)C(=O)N[C@@H](CCC(N)=O)C(=O)N[C@@H](CC(C)C)C(=O)N[C@@H](CCSC)C(=O)N[C@@H](Cc1cnc[nH]1)C(=O)N[C@@H](CC(N)=O)C(=O)N[C@@H](CC(C)C)C(=O)NCC(=O)N[C@@H](CCCCN)C(=O)N[C@@H](Cc1cnc[nH]1)C(=O)N[C@@H](CC(C)C)C(=O)N[C@@H](CC(N)=O)C(=O)N[C@@H](CO)C(=O)N[C@@H](CCSC)C(=O)N[C@@H](CCC(=O)O)C(=O)N[C@@H](CCCNC(=N)N)C(=O)N[C@H](C(=O)N[C@@H](CCC(=O)O)C(=O)N[C@@H](Cc1c[nH]c2ccccc12)C(=O)N[C@@H](CC(C)C)C(=O)N[C@@H](CCCNC(=N)N)C(=O)N[C@@H](CCCCN)C(=O)N[C@@H](CCCCN)C(=O)N[C@@H](CC(C)C)C(=O)N[C@@H](CCC(N)=O)C(=O)N[C@@H](CC(=O)O)C(=O)N[C@H](C(=O)N[C@@H](Cc1cnc[nH]1)C(=O)N[C@@H](CC(N)=O)C(=O)N[C@@H](Cc1ccccc1)C(N)=O)C(C)C)C(C)C
6 | 120 pM | 1.3 | Active | – | CC[C@H](C)[C@H](NC(=O)[C@H](CCC(=O)O)NC(=O)[C@H](CO)NC(=O)[C@@H](NC(=O)[C@@H](N)CO)C(C)C)C(=O)N[C@@H](CCC(N)=O)C(=O)N[C@H]1CCC[C@@H]1C(=O)N[C@@H](CCSC)C(=O)N[C@@H](Cc1cnc[nH]1)C(=O)N[C@@H](CC(N)=O)C(=O)N[C@@H](CC(C)C)C(=O)NCC(=O)N[C@@H](CCCCN)C(=O)N[C@@H](Cc1cnc[nH]1)C(=O)N[C@@H](CC(C)C)C(=O)N[C@@H](CC(N)=O)C(=O)N[C@@H](CO)C(=O)N[C@@H](CCSC)C(=O)N[C@@H](CCC(=O)O)C(=O)N[C@@H](CCCNC(=N)N)C(=O)N[C@H](C(=O)N[C@@H](CCC(=O)O)C(=O)N[C@@H](Cc1c[nH]c2ccccc12)C(=O)N[C@@H](CC(C)C)C(=O)N[C@@H](CCCNC(=N)N)C(=O)N[C@@H](CCCCN)C(=O)N[C@@H](CCCCN)C(=O)N[C@@H](CC(C)C)C(=O)N[C@@H](CCC(N)=O)C(=O)N[C@@H](CC(=O)O)C(=O)N[C@H](C(=O)N[C@@H](Cc1cnc[nH]1)C(=O)N[C@@H](CC(N)=O)C(=O)N[C@@H](Cc1ccccc1)C(N)=O)C(C)C)C(C)C
7 | – | – | Active | Not Active | CC[C@H](C)[C@H](NC(=O)[C@H]1CCC[C@@H]1NC(=O)[C@H](CO)NC(=O)[C@@H](NC(=O)[C@@H](N)CO)C(C)C)C(=O)N[C@@H](CCC(N)=O)C(=O)N[C@@H](CC(C)C)C(=O)N[C@@H](CCSC)C(=O)N[C@@H](Cc1cnc[nH]1)C(=O)N[C@@H](CC(N)=O)C(=O)N[C@@H](CC(C)C)C(=O)NCC(=O)N[C@@H](CCCCN)C(=O)N[C@@H](Cc1cnc[nH]1)C(=O)N[C@@H](CC(C)C)C(=O)N[C@@H](CC(N)=O)C(=O)N[C@@H](CO)C(=O)N[C@@H](CCSC)C(=O)N[C@@H](CCC(=O)O)C(=O)N[C@@H](CCCNC(=N)N)C(=O)N[C@H](C(=O)N[C@@H](CCC(=O)O)C(=O)N[C@@H](Cc1c[nH]c2ccccc12)C(=O)N[C@@H](CC(C)C)C(=O)N[C@@H](CCCNC(=N)N)C(=O)N[C@@H](CCCCN)C(=O)N[C@@H](CCCCN)C(=O)N[C@@H](CC(C)C)C(=O)N[C@@H](CCC(N)=O)C(=O)N[C@@H](CC(=O)O)C(=O)N[C@H](C(=O)N[C@@H](Cc1cnc[nH]1)C(=O)N[C@@H](CC(N)=O)C(=O)N[C@@H](Cc1ccccc1)C(N)=O)C(C)C)C(C)C
